# Screening results as filed in PubChem BioAssay.
# A selection: hits, their analogues and other compounds. The true share with any hit is near 2.9%.
# DENV2 CPE: inhibitors of DENV2 cytopathic effect, primary screen, cell-based, plate reader, single concentration; CPE inhibition, % at 9.99 µM; DENV2-infected cells, cytopathic effect rescue; 350,000 tested, 1.7% active; in the data active = CPE inhibition above about 20%, passing the limit was not always enough; inconclusive = no clear call, values can overlap the other calls; tested in BHK-21 cells;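 also: 0% = median of neutral control wells and 100% = median of positive control wells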
# CAL PDZ FP-1: CAL PDZ peptide-binding inhibitors, primary screen, biochemical, fluorescence polarization, Cer-tagged CAL PDZ, HTS. purified CAL PDZ, TMR-peptide fluorescence polarization, 1 h. 330,000 tested, 0.02% active. AID 504414, 2011. inhibition, % at 20 µM;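 active = highest replicate inhibition of at least 40%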;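 also: plate controls were DMSO neutral control wells for no effect and unlabeled competitor peptide control wells for full effect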
#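 Control set: unlabelled peptide and DMSO controls / Material: purified CerCALP PDZ construct / Timing: 1 h incubation at room temperature before polarization reading / Doses: 20 µM, one dose / Detection: fluorescence polarization (mP)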
# S100A4 inh HTS: inhibitors of S100A4-myosin IIA peptide binding, primary screen, biochemical, fluorescence polarization, TAMRA-MyoIIA peptide | Protein S100-A4 (Homo sapiens), P26447 | inhibition, % at 10.7 µM | 360,000 tested, 0.14% active | AID 652163, 2013;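 active = mean inhibition of at least 70% across replicates, with every replicate also reaching that level; inconclusive = mean inhibition reaches 70% but some replicates fall short; inactive = mean inhibition below 70%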
#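 Assay system: human S100A4 monomer with TAMRA-labelled myosin IIA peptide / Buffer or medium: Calcium-containing HEPES buffer, pH 7.2 / Reagent: TAMRA-labelled myosin IIA heavy-chain peptide probe, 5 nM / Compound: one dose per compound / Timing: polarization read 5 min after assay mix addition, stable 5–60 min / Benchmarks: neutral control DMSO, positive control TFP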
# SIRT5 block: SIRT5 desuccinylase inhibitors, primary screen, biochemical, fluorescence imaging, single point, set 5; AID 652115, 2013; 330,000 tested, 1.1% active; Purified SirT5, succinyl-peptide AMC, trypsin-coupled fluorescence; inhibition, % at 15 µM; NAD-dependent protein deacylase sirtuin-5, mitochondrial (Homo sapiens), Q9NXA8; in the data active = inhibition above about 15%; inconclusive = no clear call, values can overlap the other calls
# CAL PDZ FP-2: untagged CAL PDZ binding inhibitors, primary screen, biochemical, fluorescence polarization, HTS; 300,000 tested, 0.92% active; inhibition, % at 24.9 µM; purified CAL PDZ, TMR-peptide fluorescence polarization, 1 h;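 active = mean inhibition of at least 30% with at least half of replicates also reaching 30%; inconclusive = no clear call, values can overlap the other calls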;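 also: 0% = DMSO neutral control and 100% = excess unlabeled competitor peptide PRC23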
# ERAP1 inh: human ERAP1 aminopeptidase inhibitors, primary screen, biochemical, single point, plate reader; Endoplasmic reticulum aminopeptidase 1 (Homo sapiens), Q9NZ08; recombinant ERAP1, Leu-AMC fluorescence, 60 min; inhibition, % at 10.7 µM; 340,000 tested, 0.15% active; AID 652197, 2013;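 active = mean replicate inhibition of at least 30%, or all replicates individually reaching that 30% level; inactive = mean below 30% and not every replicate reaching it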;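 also: 0% = neutral control wells and 100% = L-leucinethiol positive control wells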
# Target sequence (Q9NZ08 whole entry, looked up): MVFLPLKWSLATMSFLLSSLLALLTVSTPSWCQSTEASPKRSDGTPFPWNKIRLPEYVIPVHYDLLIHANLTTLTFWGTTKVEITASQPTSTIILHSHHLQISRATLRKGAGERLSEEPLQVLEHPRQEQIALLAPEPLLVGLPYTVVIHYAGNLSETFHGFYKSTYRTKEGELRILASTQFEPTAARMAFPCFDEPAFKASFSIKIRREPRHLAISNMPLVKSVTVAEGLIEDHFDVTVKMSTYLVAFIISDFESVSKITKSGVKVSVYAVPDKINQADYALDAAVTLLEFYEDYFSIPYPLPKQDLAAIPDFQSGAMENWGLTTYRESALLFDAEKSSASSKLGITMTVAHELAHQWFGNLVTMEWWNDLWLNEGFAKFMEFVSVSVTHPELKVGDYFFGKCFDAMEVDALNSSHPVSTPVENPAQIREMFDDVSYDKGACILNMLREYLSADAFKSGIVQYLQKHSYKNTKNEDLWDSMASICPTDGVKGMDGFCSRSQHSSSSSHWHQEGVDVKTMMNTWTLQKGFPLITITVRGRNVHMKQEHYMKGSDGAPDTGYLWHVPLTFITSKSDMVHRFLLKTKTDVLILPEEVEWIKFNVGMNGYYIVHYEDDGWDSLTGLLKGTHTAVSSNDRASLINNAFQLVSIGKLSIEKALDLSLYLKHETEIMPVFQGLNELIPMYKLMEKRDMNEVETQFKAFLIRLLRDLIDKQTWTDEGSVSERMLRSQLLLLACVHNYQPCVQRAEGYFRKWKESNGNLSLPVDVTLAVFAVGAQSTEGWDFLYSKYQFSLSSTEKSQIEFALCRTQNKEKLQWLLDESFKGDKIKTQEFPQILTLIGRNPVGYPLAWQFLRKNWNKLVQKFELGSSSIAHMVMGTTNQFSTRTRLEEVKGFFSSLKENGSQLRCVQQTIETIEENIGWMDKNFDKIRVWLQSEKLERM
# * marks the source's active call; other numbers are inactive results; ? = inconclusive; · = no result shown; ! = a repeat was not active.
SMILES,DENV2 CPE,CAL PDZ FP-1,S100A4 inh HTS,SIRT5 block,CAL PDZ FP-2,ERAP1 inh
C#CCOCCOCCOCCNc1nc(N2CCN(C(=O)[C@H](CC(N)=O)n3cc(C(N)[C@H](C)CC)nn3)CC2)nc(N2CCN(C(=O)[C@H](CC(N)=O)n3cc(C(N)[C@@H](C)CC)nn3)CC2)n1 (stereo partly specified),21*,-2,-6,·,-3,·
O=C(C[C@@H]1C[C@@H]2c3cc(NC(=O)NC4CCCC4)ccc3O[C@@H]2[C@@H](CO)O1)NCc1ccccn1,8,·,0,1,·,-2
COc1cccc(C(=O)Nc2ccc3c(c2)C(=O)N(C)C[C@H](OC)[C@@H](C)CN(C(=O)C2CCCC2)[C@@H](C)CO3)c1,-5,·,0,0,·,0
O=C(Cc1ccccc1)OCC(=O)c1cccc([N+](=O)[O-])c1,-2,0,-2,0,47*,-2
CCC(=O)Nc1ccc2c(c1)OC[C@@H](C)N(Cc1ccccc1F)C[C@@H](C)[C@@H](OC)CN(C)C2=O,-1,·,-1,30*!,·,-1
COC(=O)c1sc(-c2ccccc2)cc1NC(=O)C1CC1,-1,12,-2,-9,-7,-1
CO[C@@H]1CN(C)C(=O)c2cc(NC(C)=O)ccc2OC[C@@H](C)N(C(=O)C2CCC2)C[C@H]1C,-5,·,11,-3,·,-2
CCN(CC)CCn1c2c(c(SCC(=O)NCc3ccccc3)nc1=O)CCC2,0,0,-10,-2,39*,-2
Oc1ccccc1C=NCCN=Cc1ccccc1O,-4,0,-4,-5,-4,·
CO[C@H]1CN(C)C(=O)c2cc(NS(=O)(=O)c3cccc(F)c3)ccc2OC[C@@H](C)N(Cc2cc(F)ccc2F)C[C@@H]1C,22*,·,0,13,·,-1
CC(C)(C)c1nc(Sc2ccc([N+](=O)[O-])cn2)n[nH]1,8,0,0,0,-1,·
O=C(NCc1ccccc1)c1ncn[nH]1,6,0,5,1,112*,-1
O=C(NC1CCCCC1)[C@@H]1[C@@H](CO)[C@@H]2Cn3c(cccc3=O)[C@@H]2N1CC1CCCC1,-1,·,5,21*,·,5
CO/N=C/C(C#N)=C/c1cc(C(=O)c2ccccc2)cn1C,46*,-2,-1,-2,-5,2
CN(C)C(=O)c1ccc(-c2ccc([C@@H]3[C@@H](CO)N(C(=O)C4CCCC4)[C@H]3C#N)cc2)cc1,29*,·,1,6,·,4
Cc1noc(C)c1S(=O)(=O)Nc1ccc2c(c1)C(=O)N([C@@H](C)CO)C[C@H](C)[C@H](CN(C)S(=O)(=O)c1cccs1)OCCCC[C@H](C)O2,2,·,·,·,·,·
COCCN(C(=O)c1ccco1)c1nnc(-c2ccc(OC)c(OC)c2)s1,·,·,·,·,2,·
CCO[C@H]1OC(C(=O)NCc2nc3ccccc3[nH]2)=C[C@@H](c2csc3ccccc23)[C@@H]1CCCO,?,0,1,-1,-5,1
CCC(=O)Nc1ccc2c(c1)OC[C@@H](C)N(Cc1cccnc1)C[C@@H](C)[C@@H](OC)CN(C)C2=O,-2,·,5,0,·,-6
CN1CCN(C(=O)C2=C[C@@H](c3ccc(C(F)(F)F)cc3)C[C@@H](OCc3ccc(CO)cc3)O2)CC1,78*!,-1,-4,-3,-2,3
COc1ccc(-c2nc3ccccc3nc2-c2ccccc2)cc1OC,-6,-1,4,17*,-1,1
O=C(COC(=O)CNC(=O)c1ccccc1Cl)NC1CC1,2,1,3,0,39*,1
c1ccc(NC2=NCCN2CC2CCC2)cc1,5,2,3,·,-4,-2
Cc1ccc(S(=O)(=O)N(C)C[C@@H]2Oc3ccc(NC(=O)Nc4ccc(C(F)(F)F)cc4)cc3C(=O)N([C@H](C)CO)C[C@H]2C)cc1,-9,·,-8,-3,·,-5
C[C@@H]1CCCCO[C@H](CN(C)S(=O)(=O)c2ccc(Cl)cc2)[C@@H](C)CN([C@H](C)CO)C(=O)c2cc(NC(=O)c3ccccc3)ccc2O1,-9,·,0,0,·,0
SMILES,DENV2 CPE,CAL PDZ FP-1,S100A4 inh HTS,SIRT5 block,CAL PDZ FP-2,ERAP1 inh
COc1ccc(NC(=O)Nc2ccc3c(c2)C(=O)N([C@@H](C)CO)C[C@@H](C)[C@@H](CN(C)Cc2ccncc2)O3)cc1,18,·,-5,27*,·,2
N=c1oc2ccc(Br)cc2cc1C(=O)NCc1ccc(F)cc1,-7,-3,4,3,-1,-1
O=C(C[C@H]1C=C[C@H](NC(=O)CN2CCOCC2)[C@@H](CO)O1)NC1CCC1,-5,·,15,-4,·,-2
CC(=O)[C@]12O[C@]3(COC[C@H](c4ccccc4)N3C1=O)[C@@H]1C(=O)N(C)C(=O)[C@@H]12,11,·,-7,-4,·,0
C[C@H](CO)N1C[C@H](C)[C@H](CN(C)Cc2ccc(C(F)(F)F)cc2)OCc2ccccc2-c2ccccc2C1=O,-14,·,-6,14,·,-12
CCCCn1cnc2c(SCCc3ccccc3)nc(N)nc21,1,-1,-3,6,-4,0
CC(=O)Oc1ccc(N2C(=O)C3C(C2=O)C(C(=O)c2ccc(Cl)cc2)N2CCCC32)cc1 (stereo unspecified),3,-3,-5,2,27,·
CN(C)C(=O)CCc1ccc2c3c([nH]c2c1)[C@]1(C)[C@@H](C(=O)N2CCCCC2)C[C@H](CC(=O)NC(C)(C)C)C(=O)N1CC3,-4,2,0,7,-3,-2
O=C(C1CCCC1)N1CC2(C1)[C@H](c1ccccc1)[C@H](CO)N2Cc1nccs1,?,·,3,18*,·,2
Cc1cc(C(=O)Nc2cccc3c2O[C@H](CN(C)S(C)(=O)=O)[C@H](C)CN([C@@H](C)CO)C3=O)n(C)n1,-9,·,5,5,·,2
COc1cc(/C=C/C(=O)O)cc(S(=O)(=O)NCCO)c1OC,·,0,·,·,·,·
Cc1cc(/C=N/Nc2ccc([N+](=O)[O-])cn2)c(C)n1-c1ccc(C(=O)O)cc1,-1,-2,0,32*,-4,-3
C[C@@H]1CN([C@H](C)CO)C(=O)c2ccccc2-c2ccccc2CO[C@H]1CN(C)S(=O)(=O)c1cccs1,-4,·,-8,18*,·,-2
Cc1ccc(S(=O)(=O)Nc2ccccc2F)cc1C(=O)OC(C)C(=O)N1CCOCC1 (stereo unspecified),1,-2,75*,-6,-5,6
CCCCCCCCN1C(=O)[C@H](CC(=O)NCCCN2CCCC2=O)C[C@@]2(C(=O)OC)CC(C)(C)CC=C12,-2,·,1,19*,·,22
O=C(Nc1cccc(F)c1)N[C@@H]1CC[C@H](CCNS(=O)(=O)c2cccc(Cl)c2)O[C@@H]1CO,0,·,0,1,·,-2
COc1ccc2c3c(n(C)c2c1)[C@@H](CO)N(C(=O)c1ccccn1)CC31CCN(C(=O)Cc2ccccc2)CC1,-7,·,-5,1,·,1
